Data reported in ChEMBL document CHEMBL2057069, “Benzoxazole and benzothiazole amides as novel pharmacokinetic enhancers of HIV protease inhibitors” (Bioorg Med Chem Lett, 2012).
Activity calls are given as the source filed them. The calls are words filed in the database; no cut-off is given here.

What was measured:
[1] = AUC (0 to infinity) in dog at 7.5 mg/kg, po; assay type: ADME, organism-based, Canis lupus familiaris; set-up: time infinity, dose 7.5 mg/kg, route oral; conditions: plasma
Summary of the method: (§1)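 Drug–drug interaction study in dogs, n = 3. The booster was given orally at 7.5 mg/kg as a PEG400 solution, 5 min before oral darunavir at 30 mg/kg. Darunavir plasma Cmax and AUC0–∞ were measured, with fold increase calculated against darunavir dosed alone.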

[2] = Apparent permeability across human Caco2 cells at 10 uM at pH 7.4 after 60 mins; assay type: ADME, cell-based; conditions: Caco-2, pH 7.4
Summary of the method: (§2)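 Caco-2 monolayers were exposed to compound at 10 µM and sampled after 60 min of incubation, at pH 5.5 or pH 7.4. Apparent permeability was measured in the absorptive and secretory directions, with efflux expressed as the secretory/absorptive ratio.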

[3] = Apparent permeability across human Caco2 cells at 10 uM at pH 5.5 after 60 mins; assay type: ADME, cell-based; conditions: Caco-2, pH 5.5; summary of the method: as §2
[4] = Cmax in dog at 7.5 mg/kg, po; assay type: ADME, organism-based, Canis lupus familiaris; set-up: dose 7.5 mg/kg, route oral; conditions: in vivo; summary of the method: as §1
[5] = Tmax in dog at 10 mg/kg, po administered as single dose; assay type: ADME, organism-based, Canis lupus familiaris; set-up: dose 10 mg/kg, route oral; conditions: in vivo
Summary of the method: (§3)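 Single oral dose of 10 mg/kg given to rats and dogs, n = 3 per species. Plasma Cmax, Tmax, AUC0–∞ and absolute oral bioavailability were derived from the plasma profiles.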

[6] = test system: Human immunodeficiency virus 1; experiment: Antiviral activity against wild type HIV1 3B infected in human MT4 LTR-EGFP cells by EGFP reporter gene assay; assay type: functional, organism-based; conditions: Human immunodeficiency virus 1, 3B
[7] = Tmax in rat at 10 mg/kg, po administered as single dose; assay type: ADME, organism-based; set-up: dose 10 mg/kg, route oral; conditions: in vivo; summary of the method: as §3
[8] = AUC (0 to infinity) in dog at 10 mg/kg, po administered as single dose; assay type: ADME, organism-based, Canis lupus familiaris; set-up: time infinity, dose 10 mg/kg, route oral; conditions: plasma; summary of the method: as §3
[9] = AUC (0 to infinity) in rat at 10 mg/kg, po administered as single dose; assay type: ADME, organism-based; set-up: time infinity, dose 10 mg/kg, route oral; conditions: plasma
[10] = Absolute oral bioavailability in dog at 10 mg/kg administered as single dose; assay type: ADME, organism-based, Canis lupus familiaris; conditions: in vivo; summary of the method: as §3
[11] = Absolute oral bioavailability in rat at 10 mg/kg administered as single dose; assay type: ADME, organism-based; conditions: in vivo; summary of the method: as §3
[12] = Cmax in dog at 10 mg/kg, po administered as single dose; assay type: ADME, organism-based, Canis lupus familiaris; set-up: dose 10 mg/kg, route oral; conditions: in vivo; summary of the method: as §3
Canis familiaris [13] = experiment: Enhancement of darunavir AUC (0 to infinity) in dog at 7.5 mg/kg, po administered 5 mins prior to darunavir co-administration; assay type: ADME, organism-based, Canis lupus familiaris; set-up: dose 7.5 mg/kg, route oral; conditions: in vivo
[14] = Cmax in rat at 10 mg/kg, po administered as single dose; assay type: ADME, organism-based; set-up: dose 10 mg/kg, route oral; conditions: in vivo; summary of the method: as §3
Canis familiaris [15] = experiment: Enhancement of darunavir Cmax in dog at 7.5 mg/kg, po administered 5 mins prior to darunavir co-administration; assay type: ADME, organism-based, Canis lupus familiaris; set-up: dose 7.5 mg/kg, route oral; conditions: in vivo
[16] = Efflux ratio of apparent permeability of the compound from basal to apical to apical to basal side of human Caco2 cells at 10 uM at pH 5.5 after 60 mins; assay type: ADME, cell-based; conditions: Caco-2, pH 5.5
Summary of the method: (§4)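 Caco-2 monolayers; test compound at 10 µM; apparent permeability measured in secretory and absorptive directions at pH 5.5 and at pH 7.4, read after 60 min incubation; transport polarity taken as P_secretory/P_absorptive.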

Cytochrome P450 3A4 = Cytochrome P450 3A4 (Homo sapiens, UniProt P08684); experiment: Inhibition of CYP3A4 in human liver microsomes using midazolam as substrate after 10 mins by LC/MS/MS analysis
Sequence of Cytochrome P450 3A4 (P08684 whole entry): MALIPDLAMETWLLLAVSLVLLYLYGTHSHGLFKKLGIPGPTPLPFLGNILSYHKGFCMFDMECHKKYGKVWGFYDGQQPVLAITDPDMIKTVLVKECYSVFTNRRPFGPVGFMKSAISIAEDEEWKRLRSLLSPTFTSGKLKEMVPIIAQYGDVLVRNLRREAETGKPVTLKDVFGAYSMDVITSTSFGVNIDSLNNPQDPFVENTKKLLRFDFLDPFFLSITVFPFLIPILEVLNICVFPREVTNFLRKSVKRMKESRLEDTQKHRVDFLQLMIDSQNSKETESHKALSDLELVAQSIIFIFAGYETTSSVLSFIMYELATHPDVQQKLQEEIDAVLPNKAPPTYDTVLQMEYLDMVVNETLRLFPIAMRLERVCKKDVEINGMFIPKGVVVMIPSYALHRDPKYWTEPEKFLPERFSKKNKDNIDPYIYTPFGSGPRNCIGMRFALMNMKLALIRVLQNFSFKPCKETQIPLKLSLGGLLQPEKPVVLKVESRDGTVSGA

[17] = Efflux ratio of apparent permeability of the compound from basal to apical to apical to basal side of human Caco2 cells at 10 uM at pH 7.4 after 60 mins; assay type: ADME, cell-based; conditions: Caco-2, pH 7.4; summary of the method: as §4
Homo sapiens = species: Homo sapiens; experiment: Inhibition of P-glycoprotein using taxol as substrate
[18] = Drug metabolism in dog hepatocytes at 2 uM after 2 hrs; assay type: ADME, cell-based, Canis lupus familiaris, Hepatocyte; conditions: read-out: Drug metabolism

Row | AUC(0-inf) [1] | Papp at 1 h, 10 µM [2] | Papp at 1 h, 10 µM [3] | Cmax [4] | Tmax [5] | EC50 [6] | Tmax [7] | AUC(0-inf) [8] | AUC(0-inf) [9] | bioavailability [10] | bioavailability [11] | Cmax [12] | fold change (FC) (Canis familiaris [13]) | Cmax [14] | fold change (FC) (Canis familiaris [15]) | efflux ratio at 1 h, 10 µM [16] | IC50 (Cytochrome P450 3A4) | efflux ratio at 1 h, 10 µM [17] | inhibition (Homo sapiens) | metabolised at 2 h, 2 µM [18] | SMILES
1 | 2000 ng·h/mL | 11 ×10⁻⁶ cm/s | 10 ×10⁻⁶ cm/s | 610 ng/mL | 30 min | 71 µM | 60 min | 2240 ng·h/mL | 970 ng·h/mL | 81% | 44% | 1010 ng/mL | 5 | 240 ng/mL | 2 |  |  |  |  |  | CCN(C)c1nc2ccc(C(=O)N(CC(C)C)C[C@@H](O)[C@H](Cc3ccccc3)NC(=O)OCc3cncs3)cc2o1
2 | 6480 ng·h/mL | 1.2 ×10⁻⁶ cm/s | 0.52 ×10⁻⁶ cm/s | 2300 ng/mL | 60 min | 76 µM | 30 min | 200 ng·h/mL | 10 ng·h/mL | 1.37% | 0.82% | 140 ng/mL | 4.7 | 10 ng/mL | 1.8 | 26 | 0.019 µM | 22 | Active | 12% | CC(C)CN(C[C@@H](O)[C@H](Cc1ccccc1)NC(=O)OCc1cncs1)C(=O)c1ccc2nc(N)sc2c1
3 | 7070 ng·h/mL | 9.8 ×10⁻⁶ cm/s | 11 ×10⁻⁶ cm/s | 2100 ng/mL | 60 min | 95 µM | 30 min | 2240 ng·h/mL | 7800 ng·h/mL | 97% | 107% | 5200 ng/mL | 4.8 | 2800 ng/mL | 2 | 2 | 0.023 µM | 3.6 |  |  | CC(C)CN(C[C@@H](O)[C@H](Cc1ccccc1)NC(=O)OCc1cncs1)C(=O)c1ccc2ncsc2c1
